[ ]: non-standard residue; d: D form. Ahx = NCCCCCC(=O)O
T1: RHAMM:HA interaction, immobilized recombinant RHAMM (Mus musculus, UniProt Q00547)
T1 sequence (Q00547 with tags, fused parts or gaps): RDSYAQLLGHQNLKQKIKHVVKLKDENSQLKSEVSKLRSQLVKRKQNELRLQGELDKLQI

T2: peptide 10b (EEDFGEEAEEEA)
T2 peptide: Ac-C[Ahx]EEDFGEEAEEEA-NH2

T3: peptide 14b (FTEAESNMNDLV)
T3 peptide: Ac-C[Ahx]FTEAESNMNDLV-NH2

T4: peptide 2b (VEGEGEEEGEEY)
T4 peptide: Ac-C[Ahx]VEGEGEEEGEEY-NH2

B1: Recombinant protein RHAMM-CT (aa. 706–767) (domain or fragment)
chain: T1 sequence (Q00547 with tags, fused parts or gaps)

Legend:
[1] = target: T1, RHAMM:HA interaction, immobilized recombinant RHAMM; test: Competitive ELISA, fluorescein-labelled peptides vs HA; type: binding; conditions: summary of the competitive ELISA results
PC3MLN4 cells [2] = test: Anchorage independent growth; type: cell-based, human
PC3MLN4 cells [3] = test: Cell invasion assay; type: cell-based, human; conditions: 10 µg/mL, 48 hrs, compared to scrambled peptide control
Outline: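 Gelatin invadopodia assay: PC3MLN4 cells are plated at 50% confluency on Cy3-gelatin-coated chamber slides in growth medium with test peptide or scrambled control peptide (10 µg/mL each). After 48 h, cells are fixed, stained with FITC-phalloidin and DAPI, and imaged by confocal microscopy to assess degradation of the fluorescent matrix.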

PC3MLN4 cells [4] = test: Cell adhesion on invasion assay substrates; type: cell-based, human; conditions: PC3MLN4 on the invasion assay substrates (not shown)
[5] = target: T2, peptide 10b (EEDFGEEAEEEA); test: SPR
[6] = target: T3, peptide 14b (FTEAESNMNDLV); test: SPR
[7] = target: T4, peptide 2b (VEGEGEEEGEEY); test: SPR

Molecule | Overall efficiency at competing with HA for binding to RHAMM [1] | Effect on anchorage independent proliferation (PC3MLN4 cells [2]) | Inhibition of the ability to degrade collagen (PC3MLN4 cells [3]) | Inhibition of cell adhesion (PC3MLN4 cells [4]) | Kd [5] | Kd [6] | Kd [7]
EAFEDEEEEIDG [12a] | most efficient at competing with HA | – | – | – | – | – | –
FTEAESNMNDLV [14a] | most efficient at competing with HA | marginal effects | 80% | no observed inhibition | – | – | –
B1 | – | – | – | – | 32 nM | 30 nM | 24 nM
